# From PubChem
# HSF1 activator: increases HSF-1 driven luciferase reporter signal. actives 1.7% (n = 300,000). AID 504408. NIH3T3-HGL HSF-1 luciferase reporter, MG132, 8 h; 100% = twice DMSO control signal. activation, % at 9 µM;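 active = mean replicate activation of at least 50% with a set share of replicates each reaching 50%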;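 also: 0% = median of the neutral control wells and 100% = twice that signal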
# HSF1 inh: HSF1 inhibition | NIH3T3-HGL HSE-luciferase, MG132-induced, luminescence 8 h; stronger effect = lower value | activity change, negative = inhibition, % at 7.5 µM (by protocol) | actives 0.77% (n = 300,000);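 active = more than half of replicate wells show activity change below -50%, luminescence cut by over half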;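 also: luciferase reports HSF-1 transcriptional activity via heat shock element; 0% = median of DMSO wells and -100% = zero luminescence signal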
# CHT inh: inhibits the human high affinity choline transporter; AID 488975; B-score at 10 µM; Q9GZV3; actives 0.86% (n = 310,000); CHT-expressing cells, membrane potential dye, choline response; stronger effect = lower value;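 active = B-score over 3 SD under the library average, and starting fluorescence ratio not unusually high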;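 also: choline stimulus applied at its EC90 after an EC20 pre-addition; B-score computed on integrated fluorescence ratio after choline addition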
# CHT PAM: allosteric activators of human choline transporter CHT; CHT-expressing cells, membrane potential dye, choline EC20; stronger effect = higher value; LV-AA mutant CHT in HEK293 cells; B-score at 10 µM; AID 488977; actives 0.49% (n = 310,000); Q9GZV3;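 active = initial fluorescence not abnormally high and integrated response B-score, plate-corrected, over 3 SD above library mean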
# Lipid droplet: hepatic lipid droplet formation modulation. AML12 mouse hepatocytes, oleate lipid droplets, BODIPY imaging. inhibition, % at 6.5 µM. actives 0.4% (n = 240,000);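 active = lipid droplet intensity inhibited by at least 50%, with more than 500 cells counted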
#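 Assay system: AML12 mouse liver cells | Compound dosing: One dose, 6.5 µM compound | Read-out basis: Droplet intensity reduction, % inhibition | Measured by: Fluorescence imaging, 20x objective, two fields per well | Schedule: Overnight treatment with compound plus oleate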
# PHOSPHO1 block: inhibitors of human PHOSPHO1 phosphatase; Q8TCT1; recombinant PHOSPHO1, absorbance phosphatase assay; inhibition, % at 13.3 µM; actives 1.1% (n = 290,000); in the data active = inhibition above about 60%
# Target sequence (Q8TCT1 whole entry, looked up): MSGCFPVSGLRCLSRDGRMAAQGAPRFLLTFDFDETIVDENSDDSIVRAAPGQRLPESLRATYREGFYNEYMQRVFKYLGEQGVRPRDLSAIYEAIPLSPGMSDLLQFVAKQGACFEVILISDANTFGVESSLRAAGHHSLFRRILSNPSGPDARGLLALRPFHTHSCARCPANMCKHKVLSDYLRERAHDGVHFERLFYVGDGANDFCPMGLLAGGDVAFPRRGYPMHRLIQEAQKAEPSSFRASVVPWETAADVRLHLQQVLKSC
# CHT act confirm: human CHT activation, confirmatory screen; AID 504833; CHT-expressing cells, membrane potential dye fluorescence (FDSS); % of choline EC20–EC90 response window; HEK293 expressing CHT LV-AA mutant; choline added at its EC20; actives 91% (n = 2,500); shares compounds with CHT PAM; activation, % at 10 µM;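 active = primary screen active, with duplicate mean activation above negative control mean plus 3 SD, cut at about 11% in these data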
# HEK293 MP dye: counter-screen for CHT activators: effect in parental HEK293 cells; membrane potential dye fluorescence (FDSS); measured after EC20 choline addition; AID 623908; ratio readout change at 10 µM, hits read low; actives 62% (n = 2,500); shares compounds with CHT PAM;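 active = duplicate-averaged ratio beyond 3 SD from buffer wells, up or down, though filed actives are nearly all decreases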
# Active calls of the source: *; i = inactive; x = not tested or not shown. Only some compounds are listed: those with a hit (about 4.9% of all), similar ones and a draw of the others.
SMILES,HSF1 activator,HSF1 inh,CHT inh,CHT PAM,Lipid droplet,PHOSPHO1 block,CHT act confirm,HEK293 MP dye
Cn1cccc/c1=N\c1cccc[n+]1C,8,-1,i,i,-2,15,67*,-56*
Cc1ccc(COn2c(-c3ccc(Cl)cc3Cl)nc3ncccc32)cc1,4,2,i,6.6*,-24,-1,31*,i
COc1ccc(-n2c(Cn3nc(C(F)(F)F)cc3C)n[nH]c2=S)cc1,-16,2,i,i,-3,1,x,x
COc1cccc(NC(=O)c2cc(-c3ccc(OC)cc3OC)nc3ccccc23)c1,-4,-5,i,i,x,x,x,x
O=C(CN1CCCCC1)NC1CCc2cc3c(cc21)CCC3 (configuration not stated),26,5,i,i,x,x,x,x
C/C(=N/NC(=O)c1ccccn1)c1ccncc1,22,18,i,i,-4,0,x,x
CCOC(=O)c1c(N=CN(C)C)c2cc([N+](=O)[O-])cnc2n1C,-2,-3,i,i,-6,24,38*,-46*
CCOC(=O)N1CCN(C(=O)CCSCCc2ccncc2)CC1,-4,2,i,i,x,33,x,x
CCOC(=O)c1c(-c2ccc(C)o2)csc1NC(=S)NC(=O)c1cccs1,6,2,i,i,6,16,x,x
CC1CCN(CCCNC(=O)COc2cc(=O)n(C)c3ccccc23)CC1,57*,21,i,i,x,14,43*,-33*
COc1cc(NC(=O)CN2C(=O)C(c3ccccc3)=NC23CCCCCC3)cc(OC)c1,-17,-5,i,7.6*,6,2,6,i
CCOc1ccccc1NC(=S)NC(=O)C1CC1,-4,-13,i,i,-7,8,x,x
CCC(=O)N1CCN(c2ccnc3cc(Cl)ccc23)CC1,5,-9,i,7.6*,14,33,68*,-63*
Cc1nc(N=C(N)N)nc2ccccc12,-6,-7,i,8.1*,47,32,67*,-60*
CC(C)Cc1nnc(NC(=O)c2cc(-c3ccccc3)nc3ccccc23)s1,2,6,i,i,x,30,x,x
Cc1cc(C)n2c(Br)c(CN3CCCC(C)C3)nc2n1 (configuration not stated),6,-10,i,6.6*,-5,24,29*,-51*
CC(=O)c1cccc(NC(=O)CCNS(=O)(=O)c2cccc3nsnc23)c1,9,-1,i,i,-10,-2,x,x
COc1ccccc1C(=O)NCCC(=O)NCC(c1ccccc1)N(C)C (configuration not stated),7,6,i,i,-10,20,x,x
Cc1cc2nc(-c3cccnc3SCC(=O)NCc3ccco3)[nH]c2cc1C,25,5,i,i,x,x,x,x
Cc1ccc(C(=O)c2c3ccc([N+](=O)[O-])cc3[n+]([O-])n2CCCN)cc1,17,12,i,6.5*,x,x,34*,-40*
COc1cc(OC)c([N+](=O)[O-])cc1/C=N/NC(=O)c1ccncc1,-5,-2,i,i,-11,36,37*,-38*
Cc1ccccc1C1c2[nH]c3ccccc3c2CCN1Cc1cccn1-c1ncccn1 (configuration not stated),-10,-1,i,6.3*,-18,28,27*,i
COc1ccc(C2=NN(C(=O)CN3CCCCC3)C(c3ccc(OC)cc3)C2)cc1 (configuration not stated),17,7,i,i,17,33,x,x
Cc1c(N)c(=O)n(-c2ccccc2)n1C,x,x,i,i,x,x,x,x
Cc1ccsc1/C=N/NC(=O)c1c[nH]c2ccccc12,49,23,i,i,x,22,x,x
SMILES,HSF1 activator,HSF1 inh,CHT inh,CHT PAM,Lipid droplet,PHOSPHO1 block,CHT act confirm,HEK293 MP dye
O=C(CCCc1c[nH]c2ccccc12)N[C@@H](Cc1c[nH]c2ccccc12)C(=O)O,7,-7,i,i,8,24,x,x
O=C(N/N=C/C=C/c1cccc([N+](=O)[O-])c1)c1ccncc1,-6,-2,i,7.9*,3,42,13*,i
CCN1CCCC1CNC(=O)CSc1cc(=O)n(C)c2cc(Cl)ccc12 (configuration not stated),11,5,i,i,x,18,50*,-34*
CCC1CCCCN1C(=O)c1ccc(OC)c(OC2CCN(C(C)C)CC2)c1 (configuration not stated),-2,-4,i,i,6,29,x,x
C[C@H](NC(=O)[C@@H]1Cc2ccccc2CN1C(=O)OC(C)(C)C)C(=O)NCc1ccco1,-19,-5,i,i,-1,37,x,x
O=C(NCCCN1CCN(CCCNC(=O)c2cccc(Cl)c2)CC1)c1cccc(Cl)c1,5,6,i,i,6,-12,28*,i
O=C(NC(=S)Nc1ccccc1[N+](=O)[O-])c1cncc(Br)c1,14,23,i,i,-1,-12,x,x
C=CC[n+]1ccc2ccccc2c1C,1,-3,i,7.7*,3,-8,65*,-61*
COc1ccccc1CNC(=O)C(C)n1nc(C)n2c(cc3occc32)c1=O (configuration not stated),-8,-6,i,i,-18,-36,x,x
CCOc1ccc2[nH]c(C)c(CN3CCCCC3)c(=O)c2c1,-5,-9,i,7.6*,x,11,47*,-34*
CC(C)c1ccc(NC(=O)c2cc([N+](=O)[O-])ccc2N2CCOCC2)cc1,1,-2,i,i,-7,29,29*,i
CN1CCN(C(=O)c2cc(=O)c3cc(Cl)cc(Cl)c3o2)CC1,2,0,i,i,1,31,43*,-42*
Cc1cccc(-c2cc(C(=O)Nc3cccnc3)c3ccccc3n2)c1,-6,2,i,i,-2,-34,x,x
O=c1nc(N/N=C/c2c[nH]c3ccccc23)cn[nH]1,21,10,i,i,-30,42,x,x
CCC1=[N+](CC(=O)c2ccc(C)cc2)CCn2c(C)ccc21,27,5,i,i,-25,-6,32*,i
Cc1ccn2cc(-c3cccc(NS(C)(=O)=O)c3)nc2c1,28,23,i,6.3*,-5,22,35*,-42*
